eIF4H inh: inhibitors of RNA binding by human eIF4H; eIF4H fluorescence polarization binding assay; inhibition, % at 35 µM; hit rate 0.94% among 290,000; AID 2012;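 further: calls also rest on retests at 20 µM and on dose response follow-up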
PABP1 MLLE inh: inhibitors of microRNA-mediated deadenylation, human PABP1 MLLE binding; P11940; GST-MLLE / FITC-PAM2 fluorescence polarization; inhibition, % at 20 µM; hit rate 0.36% among 360,000; AID 588489; in the data active means inhibition above about 35%, passing the limit was not always enough;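 further: plate controls were DMSO wells with GST-MLLE for no effect and wells lacking GST-MLLE protein for full effect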
HCV core dimer: blocks dimerization of HCV core protein. TR-FRET GST/Flag-core106 dimerization, 1536-well. inhibition, % at 5 µM. hit rate 0.33% among 300,000. AID 1899;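 active means inhibition above the mean of all tested compounds plus 3 SD, set per screening campaign, cut at about 45% in these data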
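Assay system: GST-tagged and Flag-tagged HCV core protein residues 1-106 / Times: compound-protein-antibody incubation 4 h at 22.5 °C / Signal: time-resolved FRET, ex 340 nm, em 617 and 671 nm / Evaluation: % inhibition based on acceptor/donor emission ratio / Benchmarks: wells lacking GST-core106 and wells with excess unlabelled core106 / Repeats: singlicate, one well per compound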
DNA FID counter: fluorescent intercalator displacement, NS3 helicase counter-screen | hit rate 0.17% among 290,000 | inhibition, % at 7.9 µM | DNA fluorescent intercalator displacement, fluorescence | AID 1845; in the data active means inhibition above about 37%;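 further: 0% = vehicle and 100% = reference compound; higher means more ethidium bromide displaced from hairpin DNA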
NS3 helicase inh: blocks Hepatitis C virus NS3 helicase unwinding; NS3 helicase DNA unwinding, Cy5 molecular beacon fluorescence; inhibition, % at 10.9 µM; hit rate 0.56% among 290,000; AID 1800;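 active means inhibition above the mean of all tested compounds plus 3 SD, set per campaign, cut at about 35% in these data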;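 further: 0% = DMSO wells and 100% = thioflavine S control wells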
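Control set: DMSO versus 110 µM thioflavine S; Material: NS3 helicase fragment of HCV; Measured by: Cy5 fluorescence at 0 and 60 min, beacon hairpin quenching; Read-out basis: percent inhibition from t60/t0 fluorescence ratio; Times: reaction time 60 min, 25 °C; Repeats: single replicate; Compound dosing: single dose, 10.9 µM nominal final, DMSO 0.8% final.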
PABP polyA inh: PABP-poly(A) binding inhibition. PABP-poly(A) RNA binding, fluorescence polarization. inhibition, % at 35 µM. hit rate 1% among 290,000;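 further: calls also rest on retests at 20 µM and on dose response follow-up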
* marks the source's active call; other numbers are inactive results; i = inactive; ? = inconclusive; nt = not tested or not shown; + = active, no number. Most compounds without a hit are left out; they make up all but 2% or so of the library. Unless noted, how the calls were made is not given here.

SMILES	eIF4H inh	PABP1 MLLE inh	HCV core dimer	DNA FID counter	NS3 helicase inh	PABP polyA inh
CC(=O)Nc1sc2c(c1-c1nc3ccccc3s1)CCN(C(C)C)C2	?	i	-13	60*	28	?
COC(=O)C(C)(C(=O)OC)c1ccccc1[N+](=O)[O-]	?	0	-1	0	-3	67*
O=C(O)c1cccc(NC(=O)c2ccc3c(c2)C(=O)N(C2CCCCC2)C3=O)c1	5	-2	6	-26	-3	12
O=C(O)CCN1C(=O)/C(=C\c2ccc(-c3nc4ccccc4s3)o2)SC1=S	101*	-79	10	-13	21	92*
COc1ccc(-n2nnnc2SCC(=O)NCc2ccco2)cc1OC	5	-10	5	-2	7	-6
COc1ccc(C(N)CCc2ccco2)cc1 (centres undefined)	50*	-35	0	-13	2	24*
Cc1ccc(-c2csc(NC(=O)c3ccc(S(=O)(=O)N4CCc5ccccc54)cc3)n2)cc1	-4	5	67*	-14	17	6
OCc1ccccc1-c1cnc2cccnn12	nt	1	nt	nt	nt	nt
CCOC(=O)C1=C(COC(=O)Cc2ccccc2[N+](=O)[O-])NC(=O)NC1C (centres undefined)	nt	9	nt	nt	nt	nt
COc1ccc(C2=CC(c3sccc3C)n3nnnc3N2)cc1 (centres undefined)	-3	33	6	-14	-9	4
CC(=O)C1=C(C)NC(SCc2ccc(C#N)cc2)=C(C#N)C1c1ccco1 (centres undefined)	72	-2	-3	-6	25	-6
O=[N+]([O-])c1ccc2nc(Cl)nc(-c3ccccc3)c2c1	-7	6	nt	5	2	4
OCC[C@@H]1C[C@@H](O)[C@H](O)[C@@]2(OCCc3ccccc32)O1	8	0	-6	-6	-2	-16
O=C(c1cnn2c(C(F)(F)F)cc(-c3ccco3)nc12)N1CCCCCC1	1	3	2	-30	11	-6
CCOC(=O)C1=C(C)NC(C)=C(C(=O)OCC)C1c1cccs1	-1	9	-9	-22	-14	-6
COc1ccc(CCNC(=O)c2cc3c(=O)n4ccccc4nc3n(CCCN3CCOCC3)c2=N)cc1OC	-7	2	-3	46*	-3	5
O=C(Nc1ccc2c(c1)OCO2)c1cc2ncc(Br)cn2n1	54*	-8	nt	-2	12	10*
Cc1ccc(S(=O)(=O)/C(C#N)=C/c2c(N3CCN(C)CC3)nc3c(C)cccn3c2=O)cc1	52*	-7	9	-6	-5	29
CC(Oc1ccccc1)C(=O)Nc1ccc(S(=O)(=O)N2CCN(C)CC2)cc1 (centres undefined)	nt	-4	-2	nt	nt	nt
CC(C)N1CCc2c(sc(NC(=O)c3ccc4ccccc4c3)c2C(N)=O)C1	?	-51	3	15	-90	21
C=CCNC(=O)c1ccc(CN2CCC(Cc3ccccc3)CC2)cc1	95*	2	5	12	-7	84*
Cc1ccc(SCCN2CCC(C(C)(C)C)CCC2=O)cc1 (centres undefined)	6	0	-5	-34	-5	47
Cc1cccc2cc3c(nc12)SC(=NCC1CCCO1)N(Cc1ccco1)C3 (centres undefined)	-2	15	79*	-39	19	6
COc1ccccc1/C=C(/CC(=O)NCc1ccc(F)cc1)c1nc2ccccc2s1	26	-5	67*	-22	2	16
O=C(CCN1C(=O)/C(=C/c2ccco2)SC1=S)Nc1ccc(C(=O)O)c(O)c1	86*	-8	4	14	12	84*
SMILES	eIF4H inh	PABP1 MLLE inh	HCV core dimer	DNA FID counter	NS3 helicase inh	PABP polyA inh
O=C(NCC(c1ccco1)N1CCCC1)c1sc2ccccc2c1Cl (centres undefined)	85*	-6	6	6	-11	84*
NS(=O)(=O)c1ccc(CCNC(=O)COc2ccc3c4c(c(=O)oc3c2)CCC4)cc1	nt	20	-8	88*	6	nt
CCCS(=O)(=O)NC(=O)C1(C)CCN(C(=O)c2cncc(Br)c2)C1 (centres undefined)	nt	-1	nt	nt	nt	nt
CCn1c(=N)c(S(=O)(=O)c2ccc(Cl)cc2)cc2c(=O)n3ccccc3nc21	83*	nt	-2	7	3	105*
Cc1ccc2c(c1)c(C)cc(=O)n2CCC(=O)O	88*	8	-22	-7	5	10
Clc1ccccc1C1Nc2cccc3cccc(c23)N1	?	6	12	-9	12	?
Cn1c(=O)[nH]c(=O)c2c1nc(N1CCCCC1)n2CCCSc1nnnn1-c1ccccc1	+	11	-4	-31	-14	50*
c1ccc(NC2=NCCN2CCCC2CCCCC2)cc1	nt	8	-5	nt	nt	nt
CCC(C)c1ccccc1N1CC(C(=O)NCCCn2nc(C)cc2C)CC1=O (centres undefined)	nt	3	nt	nt	nt	nt
C=CCn1c(SCC(=O)c2ccc(O)c(O)c2)nnc1-c1cccc(OC)c1	nt	-36	nt	nt	nt	nt
Cc1cc(C)c(S(=O)(=O)c2ccccc2)c(=O)[nH]1	-12	-1	1	2	-3	-4
CCn1c(CSc2nccn2C)nc2cc(C(=O)O)ccc21	115*	51*	-5	-22	18	126*
COc1ccc(S(=O)(=O)Nc2cc3c4c(c2)CC(=O)N4CCC3)cc1OC	nt	1	nt	nt	nt	nt
CCOC(=O)c1c(N)sc2c1CCCC2	6	27	3	-11	17	12
Nn1c(SCC(=O)NC2CCCCC2)nnc1-c1ccccc1F	nt	-12	nt	nt	nt	nt
CC(C)(C)c1ccc(CC(=O)N2CCC2(C)C(=O)NS(=O)(=O)c2ccccc2Cl)cc1 (centres undefined)	nt	2	nt	nt	nt	nt
CC(=O)C(=Cc1cc(C)n(-c2ccccc2)c1C)C(C)=O	54*	-1	-13	-2	-3	7.4*
O=C(c1nc2n(n1)C(c1ccc(Cl)cc1)C=C(c1ccccc1)N2)N1CCOCC1 (centres undefined)	66*	60	3	-31	5	65*
O=C(O)c1cnn2c(C(F)(F)F)cc(-c3ccco3)nc12	78*	6	-3	0	17	35*
CCOC(=O)CNc1nnc(SCC(=O)OCC)[nH]c1=O	0	46*	-6	3	7	5
CCOc1ccc(S(=O)(=O)NCCC(=O)NCC(c2ccc(F)cc2)N2CCOCC2)cc1 (centres undefined)	nt	18	-2	nt	nt	nt
O=C(CN1CCOCC1)NN=C(c1ccccc1)c1ccccc1	2	8	-1	-18	0	-3
O=C(Nc1ccc(C(O)c2ccccc2)cc1)[C@@H]1O[C@H](CO)[C@@H](O)[C@H]1O (some centres undefined)	nt	0	nt	nt	nt	nt
COc1cc(C2NCCc3c2[nH]c2ccccc32)ccc1OC(C)C (centres undefined)	-14	nt	-3	37*	-30	-6
OC(c1ccccc1)C(O)C(c1ccccc1)N1CCCCC1 (centres undefined)	nt	5	nt	nt	nt	nt
CN(Cc1ccccc1)C(=O)c1ccc(NC(=O)Cc2cccc(NC(=O)C3CCN(C(=O)C4CCCC4)CC3)c2)cc1	nt	-12	nt	nt	nt	nt
Cc1ccc(C(=O)NCCCN2CCOCC2)c(C)c1	-13	4	2	0	-2	-6
COc1ccc(OC)c(C2Nc3c(Cl)ccc(C(=O)O)c3C3C=CCC32)c1 (centres undefined)	71*	19	1	-21	31	73
CN(C)S(=O)(=O)c1cccc(-c2csc(N/N=C/c3ccco3)n2)c1	38	-8	34	-9	36	22
C=CCn1c(SCc2cc(=O)n3ccsc3n2)nnc1C1CCCCC1	73*	-32	69*	-21	15	26*
